Measurements: ChEMBL document CHEMBL4043283, “Discovery and Preclinical Development of IIIM-290, an Orally Active Potent Cyclin-Dependent Kinase Inhibitor” (J Med Chem, 2018)
The source made the active and inactive calls. The rule behind the calls is not given here.

Assays:
[1] = biological target: CDK9/cyclin T1 (Homo sapiens) (UniProt O60563+P50750); assay: Inhibition of CDK9/cyclin T1 (unknown origin) at 0.5 uM using YSPTSPSYSPTSPSYSPTSPKKK as substrate after 30 mins in presence of [33P]-gamma-ATP by filter binding assay relative to control; format: protein-complex assay
[2] = biological target: CDK9/cyclin T1 (Homo sapiens, UniProt P50750); assay: Inhibition of CDK9/cyclin T1 (unknown origin) using YSPTSPSYSPTSPSYSPTSPKKK as substrate after 30 mins in presence of [33P]-gamma-ATP by filter binding assay; format: protein-complex assay
[3] = biological target: Cyclin-dependent kinase 5/CDK5 activator 1 (Homo sapiens, UniProt Q00535); assay: Inhibition of CDK5/cyclin p25 (unknown origin) after 30 mins in presence of [33P]-gamma-ATP by filter binding assay; format: protein-complex assay
[4] = biological target: CDK6/cyclin D3 (Homo sapiens, UniProt Q00534); assay: Inhibition of CDK6/cyclin D3 (unknown origin) after 30 mins in presence of [33P]-gamma-ATP by filter binding assay; format: protein-complex assay
[5] = system: Tyrosine-protein kinase ABL1 (Homo sapiens), P00519 [E255K]; assay: Inhibition of phosphorylated partial length human ABL1 E255K mutant expressed in mammalian expression system at 0.5 uM by KINOMEscan method relative to control
Summary of the method: (§1)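 Competition binding screen (KINOMEscan) at 0.5 μM; primary binding read out as % of control, lower values indicating stronger interaction.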

[6] = system: Tyrosine-protein kinase ABL1 (Homo sapiens), P00519 [H396P]; assay: Inhibition of partial length human ABL1 H396P mutant expressed in mammalian expression system at 0.5 uM by KINOMEscan method relative to control; summary of the method: as §1
[7] = biological target: Tyrosine-protein kinase Blk (Homo sapiens) (UniProt P51451); assay: Inhibition of partial length wild type human BLK expressed in bacterial expression system at 0.5 uM by KINOMEscan method relative to control; summary of the method: as §1
[8] = biological target: Voltage-gated inwardly rectifying potassium channel KCNH2 (Homo sapiens, UniProt Q12809); assay: Inhibition of [3H]-astemizole binding to human ERG expressed in HEK293 cell membranes by scintillation counting method
[9] = system: NCI-H522; assay: Growth inhibition of human NCI-H522 cells after 48 hrs by MTT assay; format: functional; conditions: NCI-H522, 48 h
Summary of the method: (§2)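 Cancer cell lines sourced from the National Cancer Institute (USA). Cells kept in appropriate growth medium at 37 °C, 95% humidity, 5% CO2. Antiproliferation read by tetrazolium (MTT) assay. GI50 values were determined only for compounds selected after an initial single-concentration screen.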

[10] = system: OVCAR-3; assay: Growth inhibition of human OVCAR3 cells after 48 hrs by MTT assay; format: functional; conditions: OVCAR-3, 48 h; summary of the method: as §2
[11] = system: MIA PaCa-2; assay: Cell cycle arrest in human MIAPaCa2 cells assessed as accumulation at G2 phase at 1.5 uM after 24 hrs by propidium iodide staining-based flow cytometric method (reference value: 30%); format: functional
[12] = system: MIA PaCa-2; assay: Induction of apoptosis in human MIAPaCa2 cells at 1.5 uM after 24 hrs by propidium iodide staining-based flow cytometric method relative to control; format: functional
[13] = Chemical stability of compound in phosphate buffered saline at pH 7.4 assessed as parent compound remaining at 120 ug/ml after 24 hrs by HPLC method; format: physicochemical; conditions: read-out: Stability
[14] = biological target: Cytochrome P450 1A2 (Homo sapiens, UniProt P05177); assay: Inhibition of human CYP1A2 using fluorogenic substrate preincubated with co-factor for 10 mins followed by enzyme-substrate addition by fluorometric method; format: ADME
Summary of the method: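 Cofactor plus test item or vehicle, in triplicate, preincubated 10 min at 37 °C; prewarmed enzyme–substrate mix added and incubated at 37 °C with shaking. Quench: acetonitrile (CYP2C19, CYP3A4) or 0.25 M Tris in 60% methanol (CYP2C9, CYP2D6). Metabolite fluorescence read; % inhibition computed against enzyme controls and enzyme-free blanks.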

[15] = Half life in mouse liver microsomes at 100 uM after 30 mins by LC-MS/MS analysis; format: ADME, microsome
Summary of the method: (§3)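 Parent loss followed over time to give half-life, with NADPH as cofactor for microsomal phase I metabolism.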

[16] = Half life in rat liver microsomes at 100 uM after 30 mins by LC-MS/MS analysis; format: ADME, microsome; summary of the method: as §3
[17] = Intrinsic clearance in rat liver microsomes assessed per mg of protein at 100 uM after 30 mins by LC-MS/MS analysis; format: ADME, microsome; conditions: read-out: CLH
[18] = Half life in dog hepatocytes at 3 uM after 180 mins by LC-MS/MS analysis; format: ADME, cell-based, Canis lupus familiaris, Hepatocyte
[19] = Half life in human liver S9 fraction preincubated for 5 mins followed by NADPH addition measured after 30 mins by LC-MS/MS analysis; format: ADME, tissue-based
[20] = system: Liver; assay: Intrinsic clearance in human liver S9 fraction assessed per mg of protein preincubated for 5 mins followed by NADPH addition measured after 30 mins by LC-MS/MS analysis; format: ADME, tissue-based; conditions: s9, 0.5 h
[21] = Elimination half life in BALB/c mouse at 1 mg/kg, iv by LC-MS/MS analysis; format: ADME, organism-based; conditions: in vivo, read-out: beta t1/2 (converted)
[22] = Volume of distribution at steady state in BALB/c mouse at 1 mg/kg, iv by LC-MS/MS analysis; format: ADME, organism-based; conditions: in vivo, read-out: Vdss
[23] = Half life in BALB/c mouse at 3 mg/kg, po by LC-MS/MS analysis; format: ADME, organism-based; conditions: in vivo
[24] = AUC in BALB/c mouse at 3 mg/kg, po by LC-MS/MS analysis; format: ADME, organism-based; conditions: in vivo
[25] = Half life in BALB/c mouse at 30 mg/kg, po by LC-MS/MS analysis; format: ADME, organism-based; conditions: in vivo
[26] = Cmax in Sprague-Dawley rat at 3 mg/kg, po by LC-MS/MS analysis; format: ADME, organism-based; parameters: dose 3 mg/kg, route oral; conditions: in vivo
[27] = Pancreas to plasma partition coefficient, Kp of the compound in BALB/c mouse at 30 mg/kg, po measured at 1 hr; format: ADME, organism-based; conditions: pancreas and plasma
[28] = Pancreas to plasma partition coefficient, Kp of the compound in BALB/c mouse at 30 mg/kg, po measured at 8 hrs; format: ADME, organism-based; conditions: pancreas and plasma
[29] = system: Liver; assay: Drug uptake in BALB/c mouse liver at 30 mg/kg, po after 8 hrs; format: ADME, organism-based; conditions: in vivo
[30] = system: Ehrlich; assay: Antitumor activity against Swiss mouse EAC allografted in Swiss albino mouse assessed as tumor growth inhibition at 70 mg/kg, po administered for 9 day measured on day 13 relative to control; format: functional; conditions: read-out: TGI
[31] = Toxicity in po dosed Swiss albino mouse allografted with Swiss mouse EAC administered for 9 day; format: organism-based; conditions: in vivo
[32] = system: Mus musculus; assay: Toxicity in CD1 nude mouse xenografted with human MOLT4 cells assessed as mortality at 50 mg/kg, po qd administered on day 10 to 25 post tumor inoculation; format: organism-based; conditions: in vivo
[33] = system: MOLT-4; assay: Antitumor activity against human MOLT4 cells xenografted in CD1 nude mouse assessed as tumor growth inhibition at 25 mg/kg, po qd administered on day 10 to 25 post tumor inoculation; format: functional, organism-based
[34] = system: PBL; assay: Genotoxicity in human PBL at 0.125 to 2 ug/ml in presence of cytokinesis blocking agent cytochalasin B and absence of liver S9 fraction by micronucleus test; format: toxicity, cell-based

Chain of Tyrosine-protein kinase Blk (Homo sapiens) (P51451 2-505 limits assumed): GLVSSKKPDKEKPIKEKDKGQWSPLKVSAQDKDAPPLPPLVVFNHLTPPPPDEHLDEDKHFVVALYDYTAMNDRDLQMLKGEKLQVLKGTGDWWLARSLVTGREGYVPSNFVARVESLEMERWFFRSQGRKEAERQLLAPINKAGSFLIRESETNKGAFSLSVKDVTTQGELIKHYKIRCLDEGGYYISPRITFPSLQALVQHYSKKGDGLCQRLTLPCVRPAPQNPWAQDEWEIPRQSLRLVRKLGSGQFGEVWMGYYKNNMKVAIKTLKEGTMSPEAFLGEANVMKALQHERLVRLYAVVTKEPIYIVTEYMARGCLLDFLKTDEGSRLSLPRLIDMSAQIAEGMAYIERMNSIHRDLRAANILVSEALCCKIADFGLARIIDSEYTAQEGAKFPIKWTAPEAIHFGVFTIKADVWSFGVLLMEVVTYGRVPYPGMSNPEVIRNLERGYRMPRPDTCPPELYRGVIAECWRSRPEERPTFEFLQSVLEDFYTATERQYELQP
Chain of CDK6/cyclin D3 (P30281 whole entry): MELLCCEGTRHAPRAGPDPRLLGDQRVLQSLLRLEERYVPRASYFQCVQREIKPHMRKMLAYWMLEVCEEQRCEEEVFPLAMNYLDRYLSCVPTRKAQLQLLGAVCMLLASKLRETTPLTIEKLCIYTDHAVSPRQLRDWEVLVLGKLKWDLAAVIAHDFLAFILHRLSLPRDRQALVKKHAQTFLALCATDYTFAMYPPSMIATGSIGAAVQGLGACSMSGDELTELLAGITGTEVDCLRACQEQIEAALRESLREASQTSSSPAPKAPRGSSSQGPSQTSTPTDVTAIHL
Chain of CDK6/cyclin D3 (Q00534 whole entry): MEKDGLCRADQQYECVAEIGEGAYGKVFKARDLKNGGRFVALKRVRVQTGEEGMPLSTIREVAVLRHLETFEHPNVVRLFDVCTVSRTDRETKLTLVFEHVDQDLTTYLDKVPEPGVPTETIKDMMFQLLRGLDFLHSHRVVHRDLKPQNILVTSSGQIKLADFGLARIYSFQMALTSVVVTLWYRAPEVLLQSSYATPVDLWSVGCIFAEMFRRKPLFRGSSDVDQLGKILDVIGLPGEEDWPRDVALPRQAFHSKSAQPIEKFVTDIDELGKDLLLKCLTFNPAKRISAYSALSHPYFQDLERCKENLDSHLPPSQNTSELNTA
Chain of Voltage-gated inwardly rectifying potassium channel KCNH2 (Q12809 whole entry): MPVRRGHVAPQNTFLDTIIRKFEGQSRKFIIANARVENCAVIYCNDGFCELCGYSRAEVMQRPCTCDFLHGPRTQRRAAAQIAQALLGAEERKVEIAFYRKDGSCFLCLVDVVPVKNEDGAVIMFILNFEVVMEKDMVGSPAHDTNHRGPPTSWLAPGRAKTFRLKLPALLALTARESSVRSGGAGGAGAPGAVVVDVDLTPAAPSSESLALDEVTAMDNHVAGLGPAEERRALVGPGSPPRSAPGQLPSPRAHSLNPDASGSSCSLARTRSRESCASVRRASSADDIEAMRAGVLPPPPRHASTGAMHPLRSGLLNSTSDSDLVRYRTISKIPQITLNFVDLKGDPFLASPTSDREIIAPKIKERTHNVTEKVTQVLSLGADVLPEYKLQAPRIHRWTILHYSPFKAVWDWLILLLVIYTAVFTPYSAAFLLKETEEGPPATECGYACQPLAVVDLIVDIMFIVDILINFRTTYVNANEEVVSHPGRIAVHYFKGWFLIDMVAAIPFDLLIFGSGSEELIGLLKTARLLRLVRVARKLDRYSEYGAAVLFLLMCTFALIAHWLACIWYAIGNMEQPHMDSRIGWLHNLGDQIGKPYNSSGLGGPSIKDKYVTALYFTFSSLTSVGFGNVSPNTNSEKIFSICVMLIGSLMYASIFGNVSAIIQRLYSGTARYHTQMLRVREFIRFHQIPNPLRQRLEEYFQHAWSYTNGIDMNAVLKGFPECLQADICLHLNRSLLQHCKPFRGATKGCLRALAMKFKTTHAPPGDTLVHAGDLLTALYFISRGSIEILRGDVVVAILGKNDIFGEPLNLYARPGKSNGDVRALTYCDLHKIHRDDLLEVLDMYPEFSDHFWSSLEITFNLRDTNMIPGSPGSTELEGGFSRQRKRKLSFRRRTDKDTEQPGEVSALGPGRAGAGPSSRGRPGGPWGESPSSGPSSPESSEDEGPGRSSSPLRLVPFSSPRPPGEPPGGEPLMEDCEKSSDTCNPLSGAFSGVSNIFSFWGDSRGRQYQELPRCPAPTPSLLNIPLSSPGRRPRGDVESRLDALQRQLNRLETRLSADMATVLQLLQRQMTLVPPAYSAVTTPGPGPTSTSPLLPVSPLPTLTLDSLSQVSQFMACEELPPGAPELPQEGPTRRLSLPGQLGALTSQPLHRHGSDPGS
Chain of Cyclin-dependent kinase 5/CDK5 activator 1 (Q00535 whole entry): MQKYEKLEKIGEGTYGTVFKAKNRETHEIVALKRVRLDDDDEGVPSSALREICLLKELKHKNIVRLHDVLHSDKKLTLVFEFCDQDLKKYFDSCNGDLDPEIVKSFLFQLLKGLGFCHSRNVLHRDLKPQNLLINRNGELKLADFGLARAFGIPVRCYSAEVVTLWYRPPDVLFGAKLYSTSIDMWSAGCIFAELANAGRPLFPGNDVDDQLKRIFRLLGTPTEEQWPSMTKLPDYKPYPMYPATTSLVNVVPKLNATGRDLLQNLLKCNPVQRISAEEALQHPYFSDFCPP
Chain of Cyclin-dependent kinase 5/CDK5 activator 1 (Q15078 whole entry, further chain): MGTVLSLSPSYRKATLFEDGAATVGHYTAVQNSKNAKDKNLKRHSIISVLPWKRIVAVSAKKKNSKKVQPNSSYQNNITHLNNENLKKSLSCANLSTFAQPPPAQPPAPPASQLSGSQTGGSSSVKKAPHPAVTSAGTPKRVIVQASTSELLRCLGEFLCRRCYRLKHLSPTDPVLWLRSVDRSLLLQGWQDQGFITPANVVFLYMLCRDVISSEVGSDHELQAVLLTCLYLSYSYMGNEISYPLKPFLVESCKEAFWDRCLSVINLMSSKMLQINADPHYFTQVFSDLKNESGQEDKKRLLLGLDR
Chain of CDK9/cyclin T1 (O60563 whole entry): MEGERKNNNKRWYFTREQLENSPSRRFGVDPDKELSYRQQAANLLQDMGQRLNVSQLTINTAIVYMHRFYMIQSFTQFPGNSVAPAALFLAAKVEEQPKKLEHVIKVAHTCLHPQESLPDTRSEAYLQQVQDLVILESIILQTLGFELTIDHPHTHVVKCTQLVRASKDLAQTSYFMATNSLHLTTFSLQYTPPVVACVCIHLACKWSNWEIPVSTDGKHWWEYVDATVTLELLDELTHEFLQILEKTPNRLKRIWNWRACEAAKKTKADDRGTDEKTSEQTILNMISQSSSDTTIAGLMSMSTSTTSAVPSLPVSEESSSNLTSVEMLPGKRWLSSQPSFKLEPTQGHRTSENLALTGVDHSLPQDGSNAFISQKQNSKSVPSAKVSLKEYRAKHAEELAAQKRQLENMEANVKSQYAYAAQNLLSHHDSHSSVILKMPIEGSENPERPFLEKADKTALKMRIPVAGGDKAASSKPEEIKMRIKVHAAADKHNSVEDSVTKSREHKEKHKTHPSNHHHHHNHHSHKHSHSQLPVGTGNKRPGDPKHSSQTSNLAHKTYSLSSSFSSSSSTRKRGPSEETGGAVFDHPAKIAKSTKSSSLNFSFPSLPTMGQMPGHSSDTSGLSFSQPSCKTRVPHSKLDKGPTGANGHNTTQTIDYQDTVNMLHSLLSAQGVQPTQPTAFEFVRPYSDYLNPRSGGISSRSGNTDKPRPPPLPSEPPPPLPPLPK
Chain of CDK9/cyclin T1 (P50750 whole entry): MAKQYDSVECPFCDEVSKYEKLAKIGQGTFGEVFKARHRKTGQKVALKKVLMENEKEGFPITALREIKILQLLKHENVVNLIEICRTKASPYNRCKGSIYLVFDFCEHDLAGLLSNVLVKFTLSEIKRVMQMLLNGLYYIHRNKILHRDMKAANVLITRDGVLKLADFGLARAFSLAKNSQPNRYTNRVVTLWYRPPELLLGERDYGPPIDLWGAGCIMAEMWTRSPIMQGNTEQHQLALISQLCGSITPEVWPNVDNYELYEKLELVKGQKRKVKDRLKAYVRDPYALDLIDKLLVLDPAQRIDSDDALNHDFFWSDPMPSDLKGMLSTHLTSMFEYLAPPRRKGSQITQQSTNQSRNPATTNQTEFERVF
Chain of Cytochrome P450 1A2 (P05177 whole entry): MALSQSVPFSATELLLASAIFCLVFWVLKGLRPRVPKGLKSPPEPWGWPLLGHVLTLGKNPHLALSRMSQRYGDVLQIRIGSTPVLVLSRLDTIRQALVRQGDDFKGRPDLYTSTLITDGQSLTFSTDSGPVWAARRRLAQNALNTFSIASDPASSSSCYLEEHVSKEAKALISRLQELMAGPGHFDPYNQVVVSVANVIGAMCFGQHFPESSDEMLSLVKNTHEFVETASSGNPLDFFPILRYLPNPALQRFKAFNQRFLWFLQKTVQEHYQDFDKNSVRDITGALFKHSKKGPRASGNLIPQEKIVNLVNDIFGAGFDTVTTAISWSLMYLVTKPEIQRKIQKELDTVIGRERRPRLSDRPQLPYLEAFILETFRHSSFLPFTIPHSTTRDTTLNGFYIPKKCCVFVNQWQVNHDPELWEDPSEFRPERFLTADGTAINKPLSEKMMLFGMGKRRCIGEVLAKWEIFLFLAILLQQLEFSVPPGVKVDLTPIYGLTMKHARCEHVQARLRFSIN

For `CN1CC[C@H](c2c(O)cc(O)c3c(=O)cc(/C=C/c4c(Cl)cccc4Cl)oc23)[C@H](O)C1`, the inhibition [1] was 94%, the IC50 [2] was 0.0019 µM and the IC50 [3] was 0.0155 µM. For the same compound, the IC50 [4] was 0.199 µM, the inhibition [5] was > 98% and the inhibition [6] was > 98%. The inhibition [7] was > 98%, the IC50 [8] was > 50 µM and the GI50 [9] was 5 µM. For the same compound, the GI50 [10] was 8 µM, the Activity [11] was 19% and the Activity [12] was 1.9%. The remaining at 24 h, 120 ug/ml [13] was 100%, the IC50 [14] was > 20 µM and the half-life at 100 µM [15] was > 0.5 h. The half-life at 100 µM [16] was > 0.5 h, the microsomal CLint at 100 µM [17] was < 13 µL/min/mg and the half-life at 3 µM [18] was 4.68 h. For the same compound, the half-life [19] was 1.2 h, the CLint [20] was 19 µL/min/mg and the half-life [21] was 5.46 h. The Vd [22] was 14.1 L/kg, the half-life [23] was 3.09 h and the AUC [24] was 0.643 µM·h. It also gave a half-life [25] of 3.62 h, a Cmax [26] of 316 nM and a Kp at 1 h [27] of 24.4. The Kp at 8 h [28] was 6.79, the Drug uptake [29] was “Active” and the inhibition in vivo at 70 mg/kg [30] was 31%. For the same compound, the MTD at 216 h [31] was 100 mg/kg, the Activity [32] was “Non-Toxic” and the TGI [33] was “inactive”. For the same compound, the Activity [34] was “Non-Toxic”.
